High-throughput results deposited in PubChem BioAssay by several laboratories.
Arbovirus inh – arbovirus infection inhibition; arbovirus infection cell-based antiviral screen; inhibition, % at 10 µM; 200,000 tested, 0.37% active; in the data active means inhibition above about 30%
TNAP inh no acc – inhibitors of human TNAP without phosphate acceptor | P05186 | purified TNAP, CDP-star luminescence, 30 min | 200,000 tested, 0.26% active | inhibition, % at 20 µM;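 active means tissue-nonspecific alkaline phosphatase inhibition above about 50% at 20 µM in the single-dose screen, limit read from the data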;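 further: 0% = DMSO negative control and 100% = EDTA positive control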
Target sequence (P05186 whole entry, looked up): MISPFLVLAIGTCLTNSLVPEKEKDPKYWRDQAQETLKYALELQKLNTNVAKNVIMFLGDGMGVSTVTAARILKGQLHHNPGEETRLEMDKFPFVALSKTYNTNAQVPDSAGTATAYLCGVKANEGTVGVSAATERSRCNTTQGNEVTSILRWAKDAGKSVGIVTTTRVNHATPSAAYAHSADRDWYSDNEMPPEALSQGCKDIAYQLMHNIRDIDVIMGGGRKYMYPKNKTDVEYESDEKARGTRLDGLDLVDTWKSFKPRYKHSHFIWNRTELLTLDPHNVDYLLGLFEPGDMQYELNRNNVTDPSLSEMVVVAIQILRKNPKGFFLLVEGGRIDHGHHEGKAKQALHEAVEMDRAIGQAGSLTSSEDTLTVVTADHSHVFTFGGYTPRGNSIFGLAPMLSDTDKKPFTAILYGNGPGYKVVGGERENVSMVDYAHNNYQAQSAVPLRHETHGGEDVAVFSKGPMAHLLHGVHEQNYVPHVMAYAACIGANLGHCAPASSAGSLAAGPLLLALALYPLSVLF
TNAP inh hiacc – inhibitors of human TNAP at high phosphate acceptor concentration; purified TNAP, CDP-star luminescence, 1 M DEA; 200,000 tested, 0.03% active; P05186; inhibition, % at 20 µM;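 active means over 50% inhibition of tissue-nonspecific alkaline phosphatase at 20 µM in the single-dose screen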;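 further: plate controls were DMSO wells for no effect and EDTA-quenched wells as full inhibition for full effect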
TNAP act hi DEA – TNAP (human) activation, high acceptor. activation factor at 20 µM. AID 1136. P05186. 200,000 tested, under 10 active. purified TNAP, CDP-star luminescence, 1 M DEA, 30 min; active compounds read high; 0 = EDTA background, 1 = DMSO-only activity;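 active means activation factor at least 2 at 20 µM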
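system = human TNAP | amount = enzyme diluted 1/800 final | reagent = 100 µM CDP-star substrate | signal = luminescent substrate turnover signal | dosing = one dose, 20 µM | benchmarks = EDTA negative control, DMSO positive control | measure = activation factor | timing = 30 min reaction, room temperature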
WT yeast gro inh – growth inhibition of WT yeast, mitochondrial fusion screen | 190,000 tested, 2.1% active | inhibition, % at 10 µM | mitochondrial fusion phenotypic screen, WT strain | AID 1362; in the data active means inhibition above about 58%; tested in S. cerevisiae
* marks the source's active call; other numbers are inactive results; ! = not active in a repeat. In the library only some 2.6% were active in any assay of this set; here they are far more common.

SMILES	Arbovirus inh	TNAP inh no acc	TNAP inh hiacc	TNAP act hi DEA	WT yeast gro inh
COc1ccc(C2CC(c3cccs3)=NN2c2nc(-c3ccccc3)cs2)cc1OC (stereo not given)	-3.0	-51.5	1.0	1	-6.9
CC1(C)CC(=O)c2c(Cc3ccccc3)n[nH]c2C1	-1.1	88.2*	-1.6	1	8.5
O=C(C[n+]1ccccc1)Nc1ccccc1Br	-4.4	-5.0	-8.2	1.1	-4.0
O=C1NC(=O)/C(=C\c2ccc(OCc3cccc([N+](=O)[O-])c3)cc2)N1	-7.8	2.4	-0.3	1	-14.6
CC1CCN(c2ccc(C(=O)NCc3ccco3)cc2[N+](=O)[O-])CC1	-14.2	6.0	7.6	0.9	44.4
O=C(NC(=O)c1cccc(OC(F)(F)C(F)F)c1)OC1CCS(=O)(=O)C1 (stereo not given)	0.7	-10.7	0.5	1	-11.6
N#CCCn1cc(/C=N/NC(N)=S)c(-c2ccccc2)n1	-7.6	56.1*	0.1	1	-0.7
Cc1c(Br)c([N+](=O)[O-])nn1CC(=O)NCc1cccnc1	8.0	-15.0	1.2	1	6.6
O=C(Nc1nc(-c2cc(Cl)sc2Cl)cs1)c1cccs1	-27.2	-3.1	-2.2	1	73.9*
O=C(CCCc1c[nH]c2ccccc12)N1CCN(S(=O)(=O)c2cccs2)CC1	-1.0	-8.2	-1.0	1	-2.5
Cc1ccc(-c2nc3cc(NS(=O)(=O)c4ccc(C)cc4)ccc3o2)cc1	-34.0	1.0	-1.5	1	73.3*
COc1ccc(Br)cc1CN(C)CC(=O)Nc1cccc(S(N)(=O)=O)c1	-12.0	11.7	12.2	0.9	0.7
O=C(O)Cc1cn(Cc2cccc(Cl)c2)c2ccccc12	13.1	-8.4	-7.5	1.1	-1.2
Cc1ccc(-c2cc(NC(=O)CCl)n(-c3ccccc3)n2)cc1	-29.7	-6.1	-3.1	1	7.1
CCC(C)NCCOCCOc1ccc(Br)cc1 (stereo not given)	-7.1	-7.6	-8.2	1.1	0.0
Cc1nn(-c2nc3ccccc3[nH]2)c(=O)c2ccccc12	-30.7	-51.2	-4.4	1	90.5*
C/C(=N/NC(=O)c1cccs1)c1ccc(NC(=O)COc2ccc(Cl)cc2)cc1	-0.5	-8.1	-2.7	1	-1.9
COc1ccccc1C1C2=C(N=c3s/c(=C/c4cccc(OCC(=O)O)c4)c(=O)n31)c1ccccc1CC2 (stereo not given)	41.3*	3.5	-1.2	1	11.3
O=C(Nc1ncc(Cc2cccc(Cl)c2)s1)c1cccs1	-48.5	-11.0	-2.7	1	80.6*
COc1ccc(-n2ncc3c(NCc4ccco4)ncnc32)cc1	-1.2	-16.3	-5.8	1.1	68.5*
O=S(=O)(NCC1CCCO1)c1ccc(S(=O)(=O)N(Cc2ccc(F)cc2)Cc2ccco2)cc1 (stereo not given)	-0.9	-6.7	5.4	0.9	13.2
CCOc1ccc(NC(=S)N(CCc2c(C)[nH]c3ccc(C)cc23)Cc2ccco2)cc1	4.1	-3.2	-7.3	1.1	67.0*
CCOC(=O)Cc1csc(NC(=O)C(CC(C)C)NC(=O)C2CCCCC2)n1 (stereo not given)	-0.8	-13.3	-5.2	1.1	-6.9
CCc1n[nH]c2c1/C(=N\O)CC(C)(C)C2	0.0	3.4	-6.6	1.1	15.4
CC1=NNC(=O)/C1=C\c1cn(-c2ccccc2)nc1-c1cccs1	-32.3	3.1	-0.7	1	84.7
SMILES	Arbovirus inh	TNAP inh no acc	TNAP inh hiacc	TNAP act hi DEA	WT yeast gro inh
CCCc1cc(=O)[nH]c(SCCCCN2C(=O)c3ccccc3C2=O)n1	3.0	-7.1	-5.0	1.1	-8.3
CC(C)Cc1csc(NC(=O)c2ccc(Cl)cc2)c1C(=O)O	21.9	0.4	0.8	1	1.7
Cc1ccc(-n2nc(C)c(NC(=O)CCl)c2C)cc1	34.8*	-10.5	0.7	1	-6.6
FC(F)(F)c1cc(CCN2C(=S)NC[C@@H]2Cc2ccccc2)cc(C(F)(F)F)c1	-21.6	-9.9	-5.4	1.1	64.0*
CCOC(=O)C1=C(C)Nc2sc(C(=O)c3ccc(C)cc3)c(N)c2C1c1ccc(C(=O)OC)cc1 (stereo not given)	5.0	-2.9	-2.3	1	31.6
COc1ccc(CCNS(=O)(=O)c2ccc(OC)cc2)cc1	5.8	4.5	-4.1	1	74.3*
CCCCc1ccc(NC(=S)Nc2ccc(Cl)c(S(=O)(=O)N(C)C)c2)cc1	-18.8	-34.6	0.2	1	77.1*
O=C(Cc1ccccc1)NNc1ccc2ccccc2c1	-27.8	-16.5	-6.8	1.1	52.3
O=C(N/N=C/c1cccc(O)c1)c1ccc(COc2cccc3cccnc23)cc1	-2.8	7.5	0.1	1	-1.0
CC(C)C[C@H](NC(=O)c1nc[nH]c1C(=O)N1CCN(C(=O)OC(C)(C)C)CC1)C(=O)OC(C)(C)C	32.5*	-1.7	-6.5	1.1	10.3
COc1ccc(Cn2c(-c3ccc(Br)cc3)c[n+]3ccccc23)cc1	9.3	-5.1	-2.0	1	62.5*
N/C(=N\OC(=O)CC(c1ccccc1)c1ccccc1)c1cccnc1	4.7	-1.9	-5.9	1.1	-4.5
CC(C)(C)n1nnnc1C(c1ccc(C(F)(F)F)cc1)N(Cc1ccc(F)cc1)Cc1ccco1 (stereo not given)	32.2*	-1.6	3.0	1	19.6
O=C(OCC(=O)c1c[nH]c2ccccc12)c1cc(Br)ccc1O	-0.1	-6.3	-1.7	1	7.9
COc1ccc(-c2n[nH]c(C)c2-c2cnn(-c3ccccc3)c2)c(O)c1C	-35.1	-17.2	-5.6	1.1	44.2
CN(/N=C/c1cccnc1)c1cnc2ccccc2n1	-11.4	-15.1	-6.4	1.1	-2.7
O=C(CN(c1ccc(Cl)c(C(F)(F)F)c1)S(=O)(=O)c1ccccc1)N/N=C/c1cccc2c1OCCO2	4.5	-3.3	-1.6	1	-8.4
O=C(Nc1ccccc1C(=O)O)c1ccc2ccccc2n1	42.1*	1.0	-0.9	1	-6.8
CNC(=S)N/N=C/c1cn(Cc2c(F)cccc2Cl)c2ccccc12	-2.5	-3.9	-4.3	1	61.9*
COc1ccc(/C=C/C(=O)Nc2ccccc2C(=O)O)cc1OC	57.6*	-11.9	-1.9	1	-9.4
Cc1ccc(S(=O)(=O)Nc2cc(C(F)(F)F)ccc2N2CCOCC2)c(C)c1	8.1	-10.6	-2.6	1	33.6
CCCCc1n[nH]c2c1C(=O)CC(C)(C)C2	0.3	86.6*	-3.1	1	-10.6
O=C(COc1ccccc1[N+](=O)[O-])N/N=C/c1ccc(O)c([N+](=O)[O-])c1	-21.1	2.3	9.0	0.9	-8.4
COc1ccc(-n2c(SCC(=O)NCc3ccco3)nc3c([nH]c4ccccc43)c2=O)cc1	-1.0	-3.3	-7.4	1.1	6.3
O=C(Nc1nnc(-c2ccc3c(c2)CCCC3)o1)c1ccccc1Cl	-26.8	-18.5	-7.5	1.1	74.2
Cc1csc(/C(=N\O)c2csc(C)n2)n1	-1.2	-24.8	-9.4	1.1	-11.4
COc1ccccc1N1CCN(C(=O)c2ccc3[nH]c4c(c3c2)CC(C)CC4)CC1 (stereo not given)	-17.8	-16.9	-1.7	1	72.3*
CCCCN(C(=N)N1CCCCC1)c1nc(C)c([N+](=O)[O-])c(=O)[nH]1	-0.1	8.0	3.7	1	-0.4
CCCc1n[nH]c2c1C(=O)C(C(=O)OC)C(C)(C)C2 (stereo not given)	3.0	61.3*	3.3	1	-2.6
COCCN(C(=S)Nc1ccc(C)c(C)c1)C(C)c1ccco1 (stereo not given)	2.1	-4.2	-2.9	1	60.0*
